Measurements from ChEMBL document CHEMBL1145797, “Synthesis and antitumor activity of novel O-carbamoylmethyloxime derivatives of radicicol” (J Med Chem, 2003).

Key:
3Y1 cell line = test: Concentration to inhibit growth of normal rat fibroblast cells (3Y1-B cells) after 72 h exposure; type: functional, cell-based; conditions: 3Y1, 72 h
Method in brief: (§1)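 Cells precultured 24 h in DMEM with 10% fetal calf serum, then exposed to drug for 72 h. Viability read by MTT assay. IC50 taken as concentration giving 50% growth inhibition relative to control cultures.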

[1] = target: Proto-oncogene tyrosine-protein kinase Src (Rattus norvegicus, UniProt Q9WUD9); test: Inhibition of v-Src tyrosine kinase autophosphorylation in SR3Y1 cells after 15 hr exposure; type: cell-based
Method in brief: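 SR-3Y1 cells exposed to drug 15 h, lysed on ice 20 min in Tris pH 7.5 RIPA-type buffer with protease inhibitors and 1 mM vanadate. Equal-protein lysates run on SDS-PAGE, blotted with anti-phosphotyrosine antibody, HRP secondary, ECL detection. IC50 = concentration halving tyrosine phosphorylation.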

[2] = Concentration to inhibit growth of normal rat K-ras-transformed cells (KNRK 5.2 cells) after 72 hr exposure; type: functional; method in brief: as §1
NRK = test: Concentration to inhibit growth of normal rat kidney epithelial cells (NRK cells) after 72 hr exposure; type: functional, cell-based; method in brief: as §1
[3] = Concentration to inhibit growth of v-src-transformed cells (SR-3Y1 cells) after 72 h exposure; type: functional; conditions: Rattus norvegicus, SR3Y1, 72 h; method in brief: as §1
Mus musculus [4] = test: In vivo antitumor activity against BALB mice transplanted with human tumor (A431) Xenograft Model at a dose of 50 mg/kg by administering intravenously for 5 days and Mortality is calculated; type: functional; conditions: route intravenous
Method in brief: (§2)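 Adult BALB/c nu/nu mice (n = 5) inoculated sc in the flank with human tumor cells: MX-1 on day -14, A431 on day -18. Drug dissolved in cremophor EL/N,N-dimethylacetamide/physiological saline (7.5:5:87.5) and given iv once daily on days 0-4. Animals monitored for lethal toxicity and body weight loss.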

[5] = Inhibition of K-ras-induced MAPK phosphorylation in KNRK5.2 cells after 40h exposure at 0.2 uM; type: functional; conditions: Rattus norvegicus
Method in brief: (§3)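 KNRK5.2 cells exposed to 0.2 µM drug for 40 h, then lysed. Equal-protein lysates Western blotted in duplicate for Raf-1 (rabbit polyclonal), phospho-MAPK (phosphospecific antibody) and total Erk2 (monoclonal). Read-out is % inhibition of phospho-Erk2 formation or % Raf-1 depletion.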

Mus musculus [6] = test: In vivo antitumor activity against BALB mice transplanted with human tumor (MX1) Xenograft Model at a dose of 25 mg/kg by administering intravenously for 5 days and T/C value was calculated on 11th day; type: functional; conditions: route intravenous
Method in brief: (§4)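 Adult BALB/c nu/nu mice (n = 5), tumor cells inoculated sc in the flank (MX-1 day -14, A431 day -18). Drug in cremophor EL/N,N-dimethylacetamide/saline (7.5:5:87.5), given iv daily days 0-4. Tumor volume = length × width²/2. T/C = mean V/V0 of treated over control. Mann–Whitney U test.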

Mus musculus [7] = test: In vivo antitumor activity against BALB mice transplanted with human tumor (A431) Xenograft Model at a dose of 25 mg/kg by administering intravenously for 5 days and T/C value was calculated on 7th day; type: functional; conditions: dose 50 mg/kg; route intravenous; in the assay text read “50 mg/kg” for “25 mg/kg”; method in brief: as §4
Mus musculus [8] = species: Mus musculus; test: Dose required to produce lethal toxicity was determined; type: organism-based; conditions: in vivo; method in brief: as §2
Mus musculus [9] = test: In vivo antitumor activity against BALB mice transplanted with human tumor (MX-1) using Xenograft Model at a dose of 50 mg/kg by administering intravenously for 5 days and T/C value was calculated on 11th day; type: functional; conditions: route intravenous; method in brief: as §4
Mus musculus [10] = test: In vivo antitumor activity against BALB mice transplanted with human tumor (MX-1) Xenograft Model at a dose of 25 mg/kg by administering intravenously for 5 days and Mortality is calculated; type: functional; conditions: route intravenous; method in brief: as §2
[11] = Percent depletion of Raf-1 protein expression after 40h exposure at 0.2 uM in KNRK5.2 cells; type: functional, cell-based; conditions: Rattus norvegicus; method in brief: as §3
Mus musculus [12] = test: In vivo antitumor activity against BALB mice transplanted with human tumor (MX-1) Xenograft Model at a dose of 50 mg/kg by administering intravenously for 5 days and Mortality is calculated; type: functional; conditions: route intravenous; method in brief: as §2
Mus musculus [13] = test: In vivo antitumor activity against BALB mice transplanted with human tumor (MX-1) using Xenograft Model at a dose of 100 mg/kg by administering intravenously for 5 days and mortality is calculated; type: functional; conditions: route intravenous; method in brief: as §2
Mus musculus [14] = test: In vivo antitumor activity against BALB mice transplanted with human tumor (MX-1) using Xenograft Model at a dose of 100 mg/kg by administering intravenously for 5 days and T/C value is calculated on 14th day; type: functional; conditions: route intravenous

Compound | IC50 [1] [nM] | IC50 (3Y1 cell line) [nM] | IC50 [2] [nM] | IC50 (NRK) [nM] | IC50 [3] [nM] | other results
C[C@@H]1C[C@H]2O[C@@H]2\C=C/C=C/C(=N\OCC(=O)NCCc2cccn2C)Cc2c(Cl)c(O)cc(O)c2C(=O)O1 | > 1000 | 600 | 380 | 1200 | 84 | 
C[C@@H]1C[C@H]2O[C@@H]2\C=C/C=C/C(=N\OCC(=O)NC2CCCCC2)Cc2c(Cl)c(O)cc(O)c2C(=O)O1 | 210 | 67 | 73 | 190 | 5.7 | 
C[C@@H]1C[C@H]2O[C@@H]2\C=C/C=C/C(=N\OCC(=O)N2CCC(N3CCCCC3)CC2)Cc2c(Cl)c(O)cc(O)c2C(=O)O1 |  | > 3000 | > 3000 | 3000 | > 3000 | 
C[C@@H]1C[C@H]2O[C@@H]2\C=C/C=C/C(=N\OCC(=O)N2CCN(C)CC2)Cc2c(Cl)c(O)cc(O)c2C(=O)O1 |  | 1000 | 1500 | 1200 | 470 | 
C[C@@H]1C[C@H]2O[C@@H]2/C=C\C=C\C(=O)Cc2c(Cl)c(O)cc(O)c2C(=O)O1 [RADICICOL] | 180 | 700 | 110 | 290 | 59 | 
C[C@@H]1C[C@H]2O[C@@H]2\C=C/C=C/C(=N\OCC(=O)N2CCC(C(N)=O)CC2)Cc2c(Cl)c(O)cc(O)c2C(=O)O1 |  | > 3000 | > 3000 | > 3000 | > 3000 | 
C[C@@H]1C[C@H]2O[C@@H]2\C=C/C=C/C(=N\OCC(=O)NCc2cccnc2)Cc2c(Cl)c(O)cc(O)c2C(=O)O1 | > 1000 | 670 | 480 | 510 | 290 | 
C[C@@H]1C[C@H]2O[C@@H]2\C=C/C=C/C(=N\OCC(=O)N2CCCCC2)Cc2c(Cl)c(O)cc(O)c2C(=O)O1 | 25 | 8.3 | 14 | 18 | 6.1 | Mortality (Mus musculus [4]): 0; inhibition at 0.2 µM [5]: 95%; T/C min (Mus musculus [6]): 0.54; T/C min (Mus musculus [7]): 0.44; Lethal toxicity (Mus musculus [8]): 100 mg/kg; T/C min (Mus musculus [9]): 0.17; Mortality (Mus musculus [10]): 0; Depletion [11]: 74%; Mortality (Mus musculus [12]): 0
C[C@@H]1C[C@H]2O[C@@H]2\C=C/C=C/C(=N\O)Cc2c(Cl)c(O)cc(O)c2C(=O)O1 | 56 | 90 | 39 | 80 | 26 | inhibition at 0.2 µM [5]: 81%; Mortality (Mus musculus [13]): 0; T/C min (Mus musculus [14]): 0.49; Depletion [11]: 29%
C[C@@H]1C[C@H]2O[C@@H]2\C=C/C=C/C(=N\OCC(=O)N2CCC(O)CC2)Cc2c(Cl)c(O)cc(O)c2C(=O)O1 |  | > 3000 | > 3000 | > 3000 | > 3000 | 

Second part, led by results:

IC50 [1] [nM] | Compound | IC50 (3Y1 cell line) [nM] | IC50 [2] [nM] | IC50 (NRK) [nM] | IC50 [3] [nM] | other results
140 | C[C@@H]1C[C@H]2O[C@@H]2\C=C/C=C/C(=N\OCC(=O)N2CCOCC2)Cc2c(Cl)c(O)cc(O)c2C(=O)O1 | 310 | 340 | 340 | 130 | 
14 | C[C@@H]1C[C@H]2O[C@@H]2\C=C/C=C/C(=N\OCC(=O)NC2CCCC2)Cc2c(Cl)c(O)cc(O)c2C(=O)O1 | 41 | 45 | 41 | 9.8 | 
> 1000 | CCN(CC)CCNC(=O)CO\N=C1/C=C/C=C\[C@H]2O[C@@H]2C[C@@H](C)OC(=O)c2c(O)cc(O)c(Cl)c2C1 | > 3000 | > 3000 | > 3000 | 2300 | 
< 10 | CCN(CC)c1ccc(NC(=O)CO\N=C2/C=C/C=C\[C@H]3O[C@@H]3C[C@@H](C)OC(=O)c3c(O)cc(O)c(Cl)c3C2)cc1 | 490 | 240 | 520 | 100 | 
390 | COc1ccc(NC(=O)CO\N=C2/C=C/C=C\[C@H]3O[C@@H]3C[C@@H](C)OC(=O)c3c(O)cc(O)c(Cl)c3C2)cc1 | 100 | 81 | 260 | 58 | 
360 | COC(=O)CNC(=O)CO\N=C1/C=C/C=C\[C@H]2O[C@@H]2C[C@@H](C)OC(=O)c2c(O)cc(O)c(Cl)c2C1 | 790 | 570 | 700 | 240 | 
54 | C[C@@H]1C[C@H]2O[C@@H]2\C=C/C=C/C(=N\OCC(=O)Nc2cccnc2)Cc2c(Cl)c(O)cc(O)c2C(=O)O1 | 200 | 120 | 240 | 51 | 
17 | C[C@@H]1C[C@H]2O[C@@H]2\C=C/C=C/C(=N\OCC(=O)NCC2CCCCC2)Cc2c(Cl)c(O)cc(O)c2C(=O)O1 | 180 | 140 | 210 | 20 | 
43 | C[C@@H]1C[C@H]2O[C@@H]2\C=C/C=C/C(=N\OCC(=O)Nc2ccccc2)Cc2c(Cl)c(O)cc(O)c2C(=O)O1 | 620 | 290 | 320 | 120 | 
67 | C[C@@H]1C[C@H]2O[C@@H]2\C=C/C=C/C(=N\OCC(=O)N2CCCCCC2)Cc2c(Cl)c(O)cc(O)c2C(=O)O1 | < 4.1 | 6.4 | 7.3 | < 4.1 | 
> 1000 | CCOCCNC(=O)CO\N=C1/C=C/C=C\[C@H]2O[C@@H]2C[C@@H](C)OC(=O)c2c(O)cc(O)c(Cl)c2C1 | 390 | 230 | 260 | 93 | 
> 1000 | C[C@@H]1C[C@H]2O[C@@H]2\C=C/C=C/C(=N\OCC(=O)N(CCO)CCO)Cc2c(Cl)c(O)cc(O)c2C(=O)O1 | > 3000 | 2900 | > 3000 | 1100 | 
70 | C[C@@H]1C[C@H]2O[C@@H]2\C=C/C=C/C(=N\OCC(=O)N2CCCC2)Cc2c(Cl)c(O)cc(O)c2C(=O)O1 | 55 | 39 | 34 | 20 | 
> 1000 | C[C@@H]1C[C@H]2O[C@@H]2\C=C/C=C/C(=N\OCC(=O)NCCO)Cc2c(Cl)c(O)cc(O)c2C(=O)O1 | 2800 | 2200 | > 3000 | 1500 | 
